According to ChEMBL document CHEMBL3576776, “3-Nitroasterric Acid Derivatives from an Antarctic Sponge-Derived Pseudogymnoascus sp. Fungus” (2015):

Key:
Format in all cases: functional
Aspergillus fumigatus = assay: Antifungal activity against Aspergillus fumigatus ATCC46645
Outline: (§1)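 Compounds serially diluted twofold in DMSO to give 10 concentrations starting at 64 μg/mL; bacterial and fungal strains exposed by previously described methods. MIC taken as lowest concentration inhibiting ≥95% of growth after overnight incubation. Data processed to give MIC; assay robustness RZ′ factor 0.89–0.97 across experiments.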

Staphylococcus aureus [1] = assay: Antibacterial activity against methicillin-resistant Staphylococcus aureus MB5393
Outline: (§2)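 Compounds twofold serially diluted in DMSO, 10 concentrations starting at 64 μg/mL. Growth inhibition read after overnight incubation. MIC taken as the lowest concentration inhibiting ≥95% of growth. Assay robustness RZ′ factor 0.89–0.97.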

Candida albicans [2] = assay: Antifungal activity against Candida albicans MY1055; outline: as §1
Staphylococcus aureus [3] = assay: Antibacterial activity against methicillin-sensitive Staphylococcus aureus EPI167; outline: as §2
Acinetobacter baumannii = assay: Antibacterial activity against Acinetobacter baumannii CL 5973; outline: as §1
Pseudomonas aeruginosa = assay: Antibacterial activity against Pseudomonas aeruginosa PAO1; outline: as §1
Escherichia coli = assay: Antibacterial activity against Escherichia coli MB2884; outline: as §1
Candida albicans [4] = assay: Antifungal activity against Candida albicans ATCC64124; outline: as §1

Measured: MIC95

COC(=O)c1c(Oc2cc(C)cc(O)c2C(=O)OCC(C)C(=O)OC)c(OC)cc(O)c1[N+](=O)[O-] (configuration not stated)
> 64 µg/mL: all assays above

COC(=O)c1c(Oc2cc(C)cc(O)c2C(=O)OC(C)C(=O)O)c(OC)cc(O)c1[N+](=O)[O-] (configuration not stated)
> 64 µg/mL: all assays above

COC(=O)c1c(Oc2cc(C)cc(O)c2C(=O)OCC(C)C(=O)O)c(OC)cc(O)c1[N+](=O)[O-] (configuration not stated)
> 64 µg/mL: all assays above

COC(=O)c1c(Oc2cc(C)cc(O)c2C(=O)O)c(OC)cc(O)c1[N+](=O)[O-]
> 64 µg/mL: all assays above
